Measured values published in ChEMBL document CHEMBL3045285, “Synthesis and insecticidal activities of novel anthranilic diamides containing modified N-pyridylpyrazoles” (2010).
In brackets after ≈: the same amount, converted by molar mass.

Legend:
Type in all cases: functional
Mythimna separata [1] = assay: Insecticidal activity against fourth-instar larval stage of Mythimna separata (Oriental armyworm) in compound pretreated Zea mays L. Tangyu 10 leaves assessed as mortality at 10 mg/l at 25 +/-1 degC after 2 days
Outline: (§1)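 Greenhouse-reared fourth-instar oriental armyworm larvae. Corn (Tangyu 10) leaves laid on moist filter paper in Petri dishes, sprayed with test solution (200 mg/L solution diluted in distilled water), then air-dried. Ten larvae per dish. Held at 25 ± 1 °C; mortality scored dead/alive 2 days post-treatment. Triplicate treatments, Abbott-corrected, 0–100 scale.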

Mythimna separata [2] = assay: Insecticidal activity against fourth-instar larval stage of Mythimna separata (Oriental armyworm) in compound pretreated Zea mays L. Tangyu 10 leaves assessed as mortality at 20 mg/l at 25 +/-1 degC after 2 days; outline: as §1
Mythimna separata [3] = assay: Insecticidal activity against fourth-instar larval stage of Mythimna separata (Oriental armyworm) in compound pretreated Zea mays L. Tangyu 10 leaves assessed as mortality at 200 mg/l at 25 +/-1 degC after 2 days; outline: as §1
Plutella xylostella [4] = assay: Insecticidal activity against second-instar larval stage of Plutella xylostella (diamondback moth) in cabbage leaves assessed as mortality at 10 mg/l at 25 +/-1 degC treated for 3 secs before larva infestation measured after 2 days by leaf-dip method; conditions: 48 h
Outline: (§2)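 Greenhouse-reared diamondback moth larvae tested by leaf-dip method at 25 ± 1 °C. Test solution made at 200 mg/L, then diluted with distilled water to working concentrations. Mortality scored dead/alive, corrected with Abbott's formula and expressed on a 0–100 scale.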

Plutella xylostella [5] = assay: Insecticidal activity against second-instar larval stage of Plutella xylostella (diamondback moth) in cabbage leaves assessed as mortality at 2.5 mg/l at 25 +/-1 degC treated for 3 secs before larva infestation measured after 2 days by leaf-dip method; conditions: 48 h; outline: as §2
Plutella xylostella [6] = assay: Insecticidal activity against second-instar larval stage of Plutella xylostella (diamondback moth) in cabbage leaves assessed as mortality at 0.25 mg/l at 25 +/-1 degC treated for 3 secs before larva infestation measured after 2 days by leaf-dip method; conditions: 48 h; outline: as §2
Plutella xylostella [7] = assay: Insecticidal activity against second-instar larval stage of Plutella xylostella (diamondback moth) in cabbage leaves assessed as mortality at 20 mg/l at 25 +/-1 degC treated for 3 secs before larva infestation measured after 2 days by leaf-dip method; conditions: 48 h; outline: as §2
Plutella xylostella [8] = assay: Insecticidal activity against second-instar larval stage of Plutella xylostella (diamondback moth) in cabbage leaves assessed as mortality at 1 mg/l at 25 +/-1 degC treated for 3 secs before larva infestation measured after 2 days by leaf-dip method; conditions: 48 h; outline: as §2
Plutella xylostella [9] = assay: Insecticidal activity against second-instar larval stage of Plutella xylostella (diamondback moth) in cabbage leaves assessed as mortality at 5 mg/l at 25 +/-1 degC treated for 3 secs before larva infestation measured after 2 days by leaf-dip method; conditions: 48 h; outline: as §2
Mythimna separata [10] = assay: Insecticidal activity against fourth-instar larval stage of Mythimna separata (Oriental armyworm) in compound pretreated Zea mays L. Tangyu 10 leaves assessed as mortality at 50 mg/l at 25 +/-1 degC after 2 days; outline: as §1
Mythimna separata [11] = assay: Insecticidal activity against fourth-instar larval stage of Mythimna separata (Oriental armyworm) in compound pretreated Zea mays L. Tangyu 10 leaves assessed as mortality at 100 mg/l at 25 +/-1 degC after 2 days; outline: as §1
Plutella xylostella [12] = assay: Insecticidal activity against second-instar larval stage of Plutella xylostella (diamondback moth) in cabbage leaves assessed as mortality at 0.5 mg/l at 25 +/-1 degC treated for 3 secs before larva infestation measured after 2 days by leaf-dip method; conditions: 48 h; outline: as §2
Mythimna separata [13] = assay: Insecticidal activity against fourth-instar larval stage of Mythimna separata (Oriental armyworm) in compound pretreated Zea mays L. Tangyu 10 leaves assessed as mortality at 5 mg/l at 25 +/-1 degC after 2 days; outline: as §1
Plutella xylostella [14] = assay: Insecticidal activity against second-instar larval stage of Plutella xylostella (diamondback moth) in cabbage leaves assessed as mortality at 0.125 mg/l at 25 +/-1 degC treated for 3 secs before larva infestation measured after 2 days by leaf-dip method; conditions: 48 h; outline: as §2
Mythimna separata [15] = assay: Insecticidal activity against fourth-instar larval stage of Mythimna separata (Oriental armyworm) in compound pretreated Zea mays L. Tangyu 10 leaves assessed as mortality at 2.5 mg/l at 25 +/-1 degC after 2 days; outline: as §1
Plutella xylostella [16] = assay: Insecticidal activity against second-instar larval stage of Plutella xylostella (diamondback moth) in cabbage leaves assessed as mortality at 25 +/-1 degC treated for 3 secs before larva infestation measured after 2 days by leaf-dip method; conditions: 48 h; outline: as §2

Row | Compound | mortality at 10 µg/mL (Mythimna separata [1]) [%] | mortality at 20 µg/mL (Mythimna separata [2]) [%] | mortality at 200 µg/mL (Mythimna separata [3]) [%] | mortality at 10 µg/mL (Plutella xylostella [4]) [%] | mortality at 2.5 µg/mL (Plutella xylostella [5]) [%] | mortality at 0.25 µg/mL (Plutella xylostella [6]) [%] | mortality at 20 µg/mL (Plutella xylostella [7]) [%] | mortality at 1 µg/mL (Plutella xylostella [8]) [%] | mortality at 5 µg/mL (Plutella xylostella [9]) [%] | mortality at 50 µg/mL (Mythimna separata [10]) [%] | mortality at 100 µg/mL (Mythimna separata [11]) [%] | mortality at 0.5 µg/mL (Plutella xylostella [12]) [%] | mortality at 5 µg/mL (Mythimna separata [13]) [%] | mortality at 0.125 µg/mL (Plutella xylostella [14]) [%] | mortality at 2.5 µg/mL (Mythimna separata [15]) [%] | LC50 (Plutella xylostella [16]) [µg/mL]
1 | CNC(=O)c1cc(Cl)cc(C)c1NC(=O)c1cc(CNC(=O)C(F)(F)F)nn1-c1ncccc1Cl | 100 | 100 | 100 | 100 | 100 | 0 | 100 | 80 | 100 | 100 | 100 | 40 | 40 |  |  | 
2 | CNC(=O)c1cc(Cl)cc(C)c1NC(=O)c1cc(CN=[N+]=[N-])nn1-c1ncccc1Cl | 100 | 100 | 100 | 100 | 100 | 75 | 100 | 100 | 100 | 100 | 100 | 100 | 100 | 45 | 40 | 
3 | CC(=O)OCc1cc(C(=O)Nc2c(C)cc(Cl)cc2C(=O)NC2CC2)n(-c2ncccc2Cl)n1 | 0 | 100 | 100 | 100 | 90 | 0 | 100 | 60 | 100 | 100 | 100 | 40 |  |  |  | 
4 | CC(=O)OCc1cc(C(=O)Nc2c(C)cc(Cl)cc2C(=O)NC(C)(C)C)n(-c2ncccc2Cl)n1 | 100 | 100 | 100 | 100 | 95 | 25 | 100 | 70 | 100 | 100 | 100 | 50 | 20 | 0 |  | 
5 | CNC(=O)c1cc(C(=O)Nc2c(C)cc(Cl)cc2C(=O)NC(C)(C)C)n(-c2ncccc2Cl)n1 | 100 | 100 | 100 | 100 | 100 | 30 | 100 | 100 | 100 | 100 | 100 | 85 | 40 | 0 |  | 
6 | CNC(=O)c1cc(Cl)cc(C)c1NC(=O)c1cc(Br)nn1-c1ncccc1Cl [CHLORANTRANILIPROLE] | 100 | 100 | 100 | 100 | 100 | 100 | 100 | 100 | 100 | 100 | 100 | 100 | 100 | 100 | 100 | 3.8 (≈ 7.87 µM)
